Experimental findings from ChEMBL document CHEMBL3817773, “Antibacterial activities of fluorescent nano assembled triphenylamine phosphonium ionic liquids” (Bioorg Med Chem Lett, 2016) are described below.

Structures are written as SMILES. Activity calls are given as the source filed them. The calls are words filed in the database; no cut-off is given here.

One data set relates to Klebsiella pneumoniae. Briefly: Antimicrobial activity against Klebsiella pneumoniae CIP 82.91 after 18 to 20 hrs by broth dilution method. The format is functional. In short, it runs like this: (§1)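 MICs measured against a panel of ESKAPE-representative strains, including S. aureus SA1199, at concentrations up to 64 mg/L.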
The next data set concerns Pseudomonas aeruginosa. In words: Antimicrobial activity against Pseudomonas aeruginosa CIP 100720 after 18 to 20 hrs by broth dilution method. The format is functional. In short, it runs like this:
as §1

A further data set has as its system HepG2. In words: Cytotoxicity against human HepG2 cells assessed as reduction in cell viability after 24 hrs by WST1 assay. The format is cell-based. The following applies: HepG2, 24 h.
The next data set has as its system Acinetobacter baumannii. In words: Antimicrobial activity against Acinetobacter baumannii ATCC 19606 after 18 to 20 hrs by broth dilution method. The format is functional. The method in brief: as §1
Data set [1] has as its system Staphylococcus aureus. Briefly: Antimicrobial activity against Staphylococcus aureus CIP 76.25 after 18 to 20 hrs by broth dilution method. The format is functional. In short, it runs like this: as §1
For a further data set, the system named is Klebsiella aerogenes. Briefly: Antimicrobial activity against Enterobacter aerogenes ATCC 13048 after 18 to 20 hrs by broth dilution method. The format is functional. In short, it runs like this: as §1
The subject of another data set is Enterococcus faecium. Briefly: Antimicrobial activity against Enterococcus faecium DSMZ 20477 after 18 to 20 hrs by broth dilution method. The format is functional. In short, it runs like this: as §1
In data set [2] the test system is Staphylococcus aureus. Briefly: Antimicrobial activity against multi-drug resistant Staphylococcus aureus SA1199B overexpressing NorA after 18 to 20 hrs by broth dilution method. The format is functional. The method in brief:
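MIC read against the NorA-overproducing S. aureus SA1199B, tested alongside its isogenic parent strain SA1199. Compounds were tested at concentrations up to 64 mg/L.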

Data set [3] deals with Staphylococcus aureus. Briefly: Antimicrobial activity against Staphylococcus aureus SA1199 after 18 to 20 hrs by broth dilution method. The format is functional. In short, it runs like this:
as §1

For another data set, the system named is Escherichia coli. In words: Antimicrobial activity against Escherichia coli CIP 54.8 after 18 to 20 hrs by broth dilution method. The format is functional. The method in brief: as §1
The subject of data set [4] is Staphylococcus aureus. In words: Inhibition of metabolic activity in Staphylococcus aureus CIP 76.25 assessed as inhibition of resazurin reduction to resorufin at 2 mg/L treated for 15 mins measured over 2 to 6 hrs by CellTiter-Blue assay. The format is functional, organism-based. In short, it runs like this: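 S. aureus CIP 7625 was treated 15 min with 2 mg/L, then metabolic activity was monitored as the rate of resazurin reduction to resorufin, compared with the untreated control.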

The test system of data set [5] is Staphylococcus aureus. In words: Growth inhibition of Staphylococcus aureus CIP 76.25 at 2 mg/L by time kill assay relative to control. The format is functional, organism-based. The method in brief: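 S. aureus CIP 7625 proliferation was followed by absorbance at 600 nm, with or without 2 mg/L, against an untreated control curve.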
The test system of data set [6] is Staphylococcus aureus. Briefly: Bactericidal activity against Staphylococcus aureus CIP 76.25 assessed as log reduction in bacterial count at 2 mg/L after 30 mins by time kill assay relative to control. The format is functional. The method in brief:
(§2)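 Time-kill assay on S. aureus CIP 7625 exposed to 2 mg/L, with untreated control in parallel. Viability was followed by CFU counts over time, and log10 CFU/mL reduction was read at 30 min and 2 h of incubation.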

Data set [7] relates to Staphylococcus aureus. In words: Bactericidal activity against Staphylococcus aureus CIP 76.25 assessed as log reduction in bacterial count at 2 mg/L after 2 hrs by time kill assay relative to control. The format is functional. The method in brief: as §2
Data set [8] relates to Staphylococcus aureus. In words: Drug uptake in Staphylococcus aureus CIP 76.25 at 2 mg/L after 1.7 to 35 sec by phase contrast microscopic analysis. The format is ADME, organism-based. The following applies: in vivo.
Data set [9] relates to Staphylococcus aureus. In words: Drug uptake in Staphylococcus aureus CIP 76.25 at 2 mg/L after 1.7 to 35 sec by fluorescence microscopic analysis. The format is ADME, organism-based. The following applies: in vivo. In short, it runs like this:
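Uptake was tracked through the intrinsic fluorescence of the triphenylamine moiety, using fluorescence microscopy of bacteria during incubation to follow accumulation kinetics over seconds.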

For `CCCCCC[P+](CCCC)(CCCC)CCCC.[Br-]`, the MIC against Klebsiella pneumoniae, against Pseudomonas aeruginosa, in the data set on Acinetobacter baumannii, against Staphylococcus aureus [1], against Klebsiella aerogenes and with Enterococcus faecium was more than 64 µg/mL in each case. The MIC with Staphylococcus aureus [2], against Staphylococcus aureus [3] and against Escherichia coli was more than 64 µg/mL throughout. The IC50 with HepG2 is less than 0.124 µg/mL.
Consider `CCCCCC[P+](CCCC)(CCCC)CCCC.[Cl-]`, for which the MIC with Klebsiella pneumoniae, with Pseudomonas aeruginosa, in the data set on Acinetobacter baumannii, against Staphylococcus aureus [1], with Klebsiella aerogenes and with Enterococcus faecium was more than 64 µg/mL throughout. For the same compound, the MIC in the data set with Staphylococcus aureus [2], in the data set on Staphylococcus aureus [3] and in the data set with Escherichia coli was more than 64 µg/mL throughout. Further, the IC50 in the data set on HepG2 was found to be 5.42 µg/mL.
With `CCCC[P+](CCCC)(CCCC)CCCCCCOCc1ccc(N(c2ccccc2)c2ccccc2)cc1`, in the data set on Staphylococcus aureus [4], the inhibition result is “Active”. Moreover, the “growth inhibition (GI)” value with Staphylococcus aureus [5] was “Active”.
As to `c1ccc(N(c2ccccc2)c2ccccc2)cc1`, the MIC with Klebsiella pneumoniae, against Pseudomonas aeruginosa, against Acinetobacter baumannii, in the data set with Staphylococcus aureus [1], against Klebsiella aerogenes and in the data set with Enterococcus faecium was more than 64 µg/mL throughout. In addition, the MIC with Staphylococcus aureus [2], in the data set on Staphylococcus aureus [3] and against Escherichia coli was more than 64 µg/mL in each case. In addition, the IC50 in the data set on HepG2 is less than 0.124 µg/mL.
With `CCCC[P+](CCCC)(CCCC)CCCCCCOC.[Br-]`, the MIC in the data set on Klebsiella pneumoniae, against Pseudomonas aeruginosa, against Acinetobacter baumannii, against Staphylococcus aureus [1], in the data set on Klebsiella aerogenes and against Enterococcus faecium was more than 64 µg/mL throughout. The MIC in the data set on Staphylococcus aureus [2], with Staphylococcus aureus [3] and in the data set on Escherichia coli was more than 64 µg/mL in each case. Moreover, the IC50 in the data set on HepG2 was 0.712 µg/mL.
In the case of `CCCCCC[P+](CCCC)(CCCC)CCCC.[I-]`, the MIC against Klebsiella pneumoniae, against Pseudomonas aeruginosa, in the data set on Acinetobacter baumannii, in the data set with Staphylococcus aureus [1], against Klebsiella aerogenes and in the data set with Enterococcus faecium was more than 64 µg/mL throughout. Also, the MIC against Staphylococcus aureus [2], against Staphylococcus aureus [3] and against Escherichia coli was more than 64 µg/mL throughout. In the data set on HepG2, the IC50 was 0.189 µg/mL.
For `CCCC[P+](CCCC)(CCCC)CCCCCCOCc1ccc(N(c2ccccc2)c2ccccc2)cc1.[Br-]`, the MIC in the data set with Klebsiella pneumoniae was 8 µg/mL; against Pseudomonas aeruginosa it was more than 64 µg/mL; against Acinetobacter baumannii it was 16 µg/mL; with Staphylococcus aureus [1], 0.5 µg/mL; against Klebsiella aerogenes, 32 µg/mL; against Enterococcus faecium it was 1 µg/mL. For the same compound, the MIC with Staphylococcus aureus [2] was found to be 0.5 µg/mL; against Staphylococcus aureus [3] it was 0.5 µg/mL; against Escherichia coli it was 16 µg/mL. Further, the figures for the Activity in the data set on Staphylococcus aureus [6] and in the data set with Staphylococcus aureus [7] were more than 3 log10CFU/ml and more than 4 log10CFU/ml, respectively. For the same compound, in the data set with HepG2, the IC50 was less than 0.124 µg/mL. The Drug uptake entry with Staphylococcus aureus [8] and with Staphylococcus aureus [9] was “Active” throughout.
`CCCC[P+](CCCC)(CCCC)CCCCCCOCc1ccc(N(c2ccccc2)c2ccccc2)cc1.[Cl-]`: the MIC worked out at 16 µg/mL in the data set with Klebsiella pneumoniae; 32 µg/mL with Pseudomonas aeruginosa; 16 µg/mL in the data set on Acinetobacter baumannii; 1 µg/mL against Staphylococcus aureus [1]; 16 µg/mL with Klebsiella aerogenes; 1 µg/mL against Enterococcus faecium. The values for the MIC in the data set on Staphylococcus aureus [2], against Staphylococcus aureus [3] and against Escherichia coli were 0.5 µg/mL, 0.5 µg/mL and 16 µg/mL, respectively. In addition, the IC50 in the data set with HepG2 was less than 0.124 µg/mL.
Take `CCCC[P+](CCCC)(CCCC)CCCCCCOCc1ccc(N(c2ccccc2)c2ccccc2)cc1.[I-]`: the MIC with Klebsiella pneumoniae was 16 µg/mL; against Pseudomonas aeruginosa it was 32 µg/mL; in the data set with Acinetobacter baumannii it was 16 µg/mL; in the data set on Staphylococcus aureus [1] it was 1 µg/mL; with Klebsiella aerogenes, 32 µg/mL; in the data set with Enterococcus faecium it was 2 µg/mL. Moreover, the figures for the MIC in the data set with Staphylococcus aureus [2], with Staphylococcus aureus [3] and in the data set on Escherichia coli were 1 µg/mL, 1 µg/mL and 16 µg/mL, respectively. Also, the IC50 with HepG2 is less than 0.124 µg/mL.
